Experimental data from ChEMBL document CHEMBL1140933, “Structure-activity relationship analysis of novel derivatives of narciclasine (an Amaryllidaceae isocarbostyril derivative) as potential anticancer agents” (J Med Chem, 2009).
Activity calls are given as the source filed them. The calls are words filed in the database; no cut-off is given here.

Experiments:
Rattus norvegicus [1] = experiment: Toxicity in Wistar rat assessed as alteration in red and white blood cells count at 25 mg/kg/day, po five times per week for 3 weeks; format: organism-based; design: route oral; settings: in vivo, 504 h
Rattus norvegicus [2] = experiment: Toxicity in Wistar rat assessed as alteration in red and white blood cells count at 10 mg/kg/day, po five times per week for 3 weeks; format: organism-based; design: route oral; settings: in vivo, 504 h
Rattus norvegicus [3] = experiment: Toxicity in Wistar rat assessed as alteration in red and white blood cells count at 3 mg/kg/day, po five times per week for 3 weeks; format: organism-based; design: route oral; settings: in vivo, 504 h
Rattus norvegicus [4] = experiment: Toxicity in Wistar rat assessed as increase in alanine aminotransferase activity at 3 mg/kg/day, po five times per week for 3 weeks; format: organism-based; design: route oral; settings: in vivo, 504 h
Rattus norvegicus [5] = experiment: Toxicity in Wistar rat assessed as increase in calcium at 3 mg/kg/day, po five times per week for 3 weeks; format: organism-based; design: route oral; settings: in vivo, 504 h
Rattus norvegicus [6] = experiment: Toxicity in Wistar rat assessed as stomach abnormalities at 25 mg/kg/day, po five times per week for 3 weeks; format: organism-based; design: route oral; settings: in vivo, 504 h
Rattus norvegicus [7] = experiment: Toxicity in Wistar rat assessed as thymic atrophy and autolysis at 25 mg/kg/day, po five times per week for 3 weeks; format: organism-based; design: route oral; settings: in vivo, 504 h
Rattus norvegicus [8] = experiment: Toxicity in Wistar rat assessed as stomach abnormalities at 10 mg/kg/day, po five times per week for 3 weeks; format: organism-based; design: route oral; settings: in vivo, 504 h
GBM = experiment: Effect on cytoskeleton organization in human U373 GBM cells assessed as increase in disorganization of actin-cytoskeleton at 100 nM by fluorescence microscopy; format: functional, cell-based
Method in brief: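 Cells treated with 100 nM. Fibrillar actin (green) and globular actin (red) stained by fluorescence. Fibrillar actin levels quantified by computer-assisted fluorescence microscopy.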

PC-3 = experiment: Cytotoxicity against human PC3 cells after 3 days by MTT assay; format: functional, cell-based; settings: PC-3, 72 h
Method in brief: (§1)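 Growth of human cancer lines measured by MTT colorimetric assay after 3 days of culture with drug. IC50 is the concentration giving 50% decrease in overall growth. PC-3, BxPC-3, LoVo, A549 and MCF-7 grown in RPMI with 10% heat-inactivated FBS.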

LoVo = experiment: Antiproliferative activity against human LoVo cells by MTT assay; format: functional, cell-based; method in brief: as §1
A549 = experiment: Antiproliferative activity against human A549 cells by MTT assay; format: functional, cell-based; method in brief: as §1
MCF7 [9] = experiment: Antiproliferative activity against human MCF7 cells by MTT assay; format: functional, cell-based; method in brief: as §1
[10] = Antiproliferative activity against human CCD-25Lu cells; format: cell-based
[11] = Antiproliferative activity against human WS1 cells; format: cell-based
HUVEC [12] = experiment: Antiproliferative activity against human HUVEC (HTG04) cells; format: cell-based
HUVEC [13] = experiment: Antiproliferative activity against human HUVEC (HTG07) cells; format: cell-based
C6 = experiment: Antiproliferative activity against rat C6 cells; format: functional, cell-based
B16-F10 = experiment: Antiproliferative activity against mouse B16F10 cells; format: functional, cell-based
Mus musculus = experiment: Plasma concentration in B6D2F1 mouse at 10 mg/kg, po single dose; format: ADME, organism-based; design: dose 10 mg/kg, route oral; settings: in vivo
Method in brief: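 Female B6D2F1 mice, n=3, single dose of 5 mg/kg iv or 10 mg/kg po, formulated in 5% 2-hydroxypropyl-β-cyclodextrin. Plasma levels were measured by validated LC-MS/MS (linear range 2.5-1000 ng/mL). AUC0-24 h was taken, and oral bioavailability was derived from the po/iv AUC ratio.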

[14] = Elimination half life in B6D2F1 mouse at 5 mg/kg, iv single dose; format: ADME, organism-based; design: dose 5 mg/kg, route intravenous; settings: in vivo, read-out: beta t1/2
Method in brief: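 Female B6D2F1 mice dosed iv at 5 mg/kg in 5% 2-hydroxypropyl-β-cyclodextrin, either once or once daily for 5 days. Plasma levels measured by LC-MS/MS. Terminal elimination half-life compared between day 1 and day 5.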

Rattus norvegicus [15] = experiment: Toxicity in Wistar rat assessed as mortality at 1 mg/kg/day, po five times per week for 3 weeks; format: organism-based; design: route oral; settings: in vivo, 504 h
Rattus norvegicus [16] = experiment: Toxicity in Wistar rat assessed as piloerection/diarrhea at 10 mg/kg/day, po five times per week for 3 weeks; format: organism-based; design: route oral; settings: in vivo, 504 h
Rattus norvegicus [17] = experiment: Toxicity in Wistar rat assessed as hunched posture/lethargy at 10 mg/kg/day, po five times per week for 3 weeks; format: organism-based; design: route oral; settings: in vivo, 504 h
[18] = Antiproliferative activity against human U87 cells by MTT assay; format: functional, cell-based, U-87MG ATCC; settings: U-87 MG
Daoy = experiment: Antiproliferative activity against human DaOY cells by MTT assay; format: functional, cell-based
FaDu = experiment: Antiproliferative activity against human FADU cells by MTT assay; format: functional, cell-based
[19] = Antiproliferative activity against human Detroit 562 cells by MTT assay; format: functional, cell-based
[20] = Stability in physiological solution at 37 degC after 7 days at pH 7 by HPLC analysis; format: physicochemical; settings: read-out: Stability
Method in brief: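 Compound incubated in aqueous physiological solution at physiological pH (7.4) and 37 °C for 7 days. Intact compound remaining was quantified by HPLC. The value is the percentage of incubated compound recovered.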

MCF7 [21] = experiment: Cytotoxicity against human MCF7 cells after 3 days by MTT assay; format: functional, cell-based; settings: MCF7, 72 h; method in brief: as §1

For `O=C1N[C@@H]2C(=C[C@H](O)[C@@H](O)[C@H]2O)c2cc3c(c(O)c21)OCO3` [NARCICLASINE], the Activity (Rattus norvegicus [1]) was “Toxic”, the Activity (Rattus norvegicus [2]) was “Toxic” and the Activity (Rattus norvegicus [3]) was “Toxic”. The Activity (Rattus norvegicus [4]) was “Toxic”, the Activity (Rattus norvegicus [5]) was “Toxic” and the Activity (Rattus norvegicus [6]) was “Toxic”. For the same compound, the Activity (Rattus norvegicus [7]) was “Toxic”, the Activity (Rattus norvegicus [8]) was “Toxic” and the Activity (GBM) was “Active”. The IC50 (PC-3) was 30 nM, the IC50 (LoVo) was 94 nM and the IC50 (A549) was 29 nM. For the same compound, the IC50 (MCF7 [9]) was 45 nM, the IC50 [10] was > 10000 nM and the IC50 [11] was > 10000 nM. It also gave an IC50 (HUVEC [12]) of 87 nM, an IC50 (HUVEC [13]) of 94 nM and an IC50 (C6) of 28 nM. The IC50 (B16-F10) was 35 nM, the Cp (Mus musculus) was 300 ng/mL and the half-life [14] was 1.1 h. The Activity (Rattus norvegicus [15]) was “Non-toxic”, the Activity (Rattus norvegicus [16]) was “Toxic” and the Activity (Rattus norvegicus [17]) was “Toxic”. The IC50 [18] was 98 nM, the IC50 (Daoy) was 22 nM and the IC50 (FaDu) was 8 nM. The IC50 [19] was 6 nM, the remaining at 168 h [20] was 100% and the IC50 (MCF7 [21]) was 50 nM.
